pIC50: −log10 of the molar value. One block for each molecule: values may come before it. The source made the active and inactive calls. The rule behind the calls is not given here.
Tests used:
[1] = Antiproliferative activity against human PC3 cells after 96 hrs by MTT assay; type: functional; conditions: PC-3, 96 h
How it was run: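 PC-3 cells grown in RPMI1640 with 10% heat-inactivated FBS; seeded 2×10³ cells/well, 24 h at 37°C, 5% CO₂, then compound at various concentrations for 96 h. MTT (2 mg/mL) added for 4 h, formazan dissolved in DMSO, absorbance 570 nm. GI₅₀ from inhibition ratios versus untreated cells; three independent experiments, mean reported.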

[2] = biological target: T1, Serine/threonine-protein kinase pim-1 (Homo sapiens, UniProt P11309); experiment: Inhibition of Pim1 kinase in human PC3 cells assessed as decrease in BAD phosphorylation level at 8 to 16 uM after 24 hrs by Western blot analysis; type: cell-based; conditions: PC-3
Target sequence in this assay (P11309 whole entry, looked up): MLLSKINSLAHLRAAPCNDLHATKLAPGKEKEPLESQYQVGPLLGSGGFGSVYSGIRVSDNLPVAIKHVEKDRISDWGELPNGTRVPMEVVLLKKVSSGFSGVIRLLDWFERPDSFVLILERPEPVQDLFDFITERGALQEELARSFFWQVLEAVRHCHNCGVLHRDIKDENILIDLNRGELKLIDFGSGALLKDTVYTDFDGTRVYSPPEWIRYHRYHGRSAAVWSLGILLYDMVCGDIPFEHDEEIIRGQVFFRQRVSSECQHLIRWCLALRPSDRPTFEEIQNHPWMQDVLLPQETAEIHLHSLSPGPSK

[3] = biological target: T1, Serine/threonine-protein kinase pim-1; experiment: Inhibition of Pim1 kinase in human PC3 cells assessed as increase in p21 level at 8 to 16 uM after 24 hrs by Western blot analysis; type: cell-based; conditions: PC-3
Target sequence in this assay (P11309 whole entry, looked up): as above

[4] = biological target: T1, Serine/threonine-protein kinase pim-1; experiment: Inhibition of Pim1 kinase in human PC3 cells assessed as increase in p27 level at 8 to 16 uM after 24 hrs by Western blot analysis; type: cell-based; conditions: PC-3
Target sequence in this assay (P11309 whole entry, looked up): as above

[5] = biological target: T1, Serine/threonine-protein kinase pim-1; experiment: Inhibition of Pim1 kinase (unknown origin) using substrate S3 after 50 mins by HTRF assay
Target sequence in this assay (P11309 whole entry): as the sequence (P11309 whole entry, looked up) above

PC-3 = experiment: Induction of ERK phosphorylation in human PC3 cells at 8 to 16 uM after 24 hrs by Western blot analysis; type: cell-based
[6] = Cell cycle arrest in human PC3 cells assessed as cell accumulation at sub-G1 phase at 8 uM after 48 hrs by Propidium Iodide staining based flow cytometric analysis (reference value: 2.5%); type: functional; conditions: PC-3
How it was run: (§1)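 PC-3 cells in six-well plates treated 0, 8, 12 or 16 μM for 24 or 48 h. Floating and adherent cells pooled, PBS-washed, fixed in ice-cold 70% ethanol at -20°C overnight, treated with 1 mg/mL RNase at 37°C for 30 min, stained with PI at 50 μg/mL final. DNA content read by flow cytometry, excitation 488 nm, emission 625 nm.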

[7] = Cell cycle arrest in human PC3 cells assessed as cell accumulation at G0/G1 phase at 8 uM after 48 hrs by Propidium Iodide staining based flow cytometric analysis (reference value: 57.9%); type: functional; conditions: PC-3; how it was run: as §1
[8] = Cell cycle arrest in human PC3 cells assessed as cell accumulation at G2/M phase at 8 uM after 48 hrs by Propidium Iodide staining based flow cytometric analysis (reference value: 32.4%); type: functional; conditions: PC-3; how it was run: as §1
[9] = Cell cycle arrest in human PC3 cells assessed as cell accumulation at sub-G1 phase at 12 uM after 48 hrs by Propidium Iodide staining based flow cytometric analysis (reference value: 2.5%); type: functional; conditions: PC-3; how it was run: as §1
[10] = Cell cycle arrest in human PC3 cells assessed as cell accumulation at G0/G1 phase at 12 uM after 48 hrs by Propidium Iodide staining based flow cytometric analysis (reference value: 57.9%); type: functional; conditions: PC-3; how it was run: as §1
[11] = Cell cycle arrest in human PC3 cells assessed as cell accumulation at G2/M phase at 12 uM after 48 hrs by Propidium Iodide staining based flow cytometric analysis (reference value: 32.4%); type: functional; conditions: PC-3; how it was run: as §1
[12] = Cell cycle arrest in human PC3 cells assessed as cell accumulation at sub-G1 phase at 16 uM after 48 hrs by Propidium Iodide staining based flow cytometric analysis (reference value: 2.5%); type: functional; conditions: PC-3; how it was run: as §1
[13] = Cell cycle arrest in human PC3 cells assessed as cell accumulation at G0/G1 phase at 16 uM after 48 hrs by Propidium Iodide staining based flow cytometric analysis (reference value: 57.9%); type: functional; conditions: PC-3; how it was run: as §1
[14] = Cell cycle arrest in human PC3 cells assessed as cell accumulation at G2/M phase at 16 uM after 48 hrs by Propidium Iodide staining based flow cytometric analysis (reference value: 32.4%); type: functional; conditions: PC-3; how it was run: as §1
[15] = Cell cycle arrest in human PC3 cells assessed as cell accumulation at sub-G1 phase at 8 uM after 24 hrs by Propidium Iodide staining based flow cytometric analysis (reference value: 1.7%); type: functional; conditions: PC-3; how it was run: as §1
[16] = Cell cycle arrest in human PC3 cells assessed as cell accumulation at G0/G1 phase at 8 uM after 24 hrs by Propidium Iodide staining based flow cytometric analysis (reference value: 57.1%); type: functional; conditions: PC-3; how it was run: as §1
[17] = Cell cycle arrest in human PC3 cells assessed as cell accumulation at G2/M phase at 8 uM after 24 hrs by Propidium Iodide staining based flow cytometric analysis (reference value: 32%); type: functional; conditions: PC-3; how it was run: as §1
[18] = Cell cycle arrest in human PC3 cells assessed as cell accumulation at sub-G1 phase at 12 uM after 24 hrs by Propidium Iodide staining based flow cytometric analysis (reference value: 1.7%); type: functional; conditions: PC-3; how it was run: as §1
[19] = Cell cycle arrest in human PC3 cells assessed as cell accumulation at G0/G1 phase at 12 uM after 24 hrs by Propidium Iodide staining based flow cytometric analysis (reference value: 57.1%); type: functional; conditions: PC-3; how it was run: as §1
[20] = Cell cycle arrest in human PC3 cells assessed as cell accumulation at G2/M phase at 12 uM after 24 hrs by Propidium Iodide staining based flow cytometric analysis (reference value: 32%); type: functional; conditions: PC-3; how it was run: as §1
[21] = Cell cycle arrest in human PC3 cells assessed as cell accumulation at sub-G1 phase at 16 uM after 24 hrs by Propidium Iodide staining based flow cytometric analysis (reference value: 1.7%); type: functional; conditions: PC-3; how it was run: as §1
[22] = Cell cycle arrest in human PC3 cells assessed as cell accumulation at G0/G1 phase at 16 uM after 24 hrs by Propidium Iodide staining based flow cytometric analysis (reference value: 57.1%); type: functional; conditions: PC-3; how it was run: as §1
[23] = Cell cycle arrest in human PC3 cells assessed as cell accumulation at G2/M phase at 16 uM after 24 hrs by Propidium Iodide staining based flow cytometric analysis (reference value: 32%); type: functional; conditions: PC-3; how it was run: as §1
[24] = biological target: T1, Serine/threonine-protein kinase pim-1; experiment: Inhibition of Pim1 kinase in human PC3 cells assessed as decrease in c-Myc level at 8 to 16 uM after 24 hrs by Western blot analysis; type: cell-based; conditions: PC-3
Target sequence in this assay (P11309 whole entry, looked up): as above

[25] = biological target: T1, Serine/threonine-protein kinase pim-1; experiment: Inhibition of Pim1 kinase in human PC3 cells assessed as decrease in 4E-BP1 phosphorylation level at 8 to 16 uM after 24 hrs by Western blot analysis; type: cell-based; conditions: PC-3
Target sequence in this assay (P11309 whole entry, looked up): as above

Structure (SMILES): Cc1ccnc(Nc2ccc3c(Cl)ccc(O)c3n2)c1
GI50 [1]: 10.2 µM

Structure (SMILES): Oc1cccc2ccc(Nc3cc(Cl)ccn3)nc12
GI50 [1]: 2.81 µM

Structure (SMILES): Cc1ccnc(Nc2ccc3cccc(O)c3n2)c1
GI50 [1]: 5.84 µM

Structure (SMILES): Oc1ccc(Br)c2ccc(Oc3ccccn3)nc12
GI50 [1]: > 30 µM

Structure (SMILES): COc1cccc2ccc(Nc3ccccn3)nc12
GI50 [1]: 7.47 µM

Structure (SMILES): COc1cccc2ccc(Nc3cc(C)ccn3)nc12
GI50 [1]: 3.82 µM

Structure (SMILES): COc1ccc(Cl)c2ccc(Nc3ccccn3)nc12
GI50 [1]: 29.2 µM

Structure (SMILES): CN1CCC(CNc2ccc3ncc(-c4cccc(OC(F)(F)F)c4)n3n2)CC1 [SGI-1776]
GI50 [1]: 4.86 µM

inhibition [2]: Dose-dependent effect
inhibition [3]: Dose-dependent effect
inhibition [4]: Dose-dependent effect
pIC50 [5]: 6.12
Activity [24]: Dose-dependent effect
inhibition [25]: Dose-dependent effect
Structure (SMILES): Oc1ccc(Cl)c2ccc(Nc3ccccn3)nc12
Activity (PC-3): Active
Activity [6]: 13.1%
Activity [7]: 52.9%
Activity [8]: 25%
GI50 [1]: 1.29 µM
Activity [9]: 27.7%
Activity [10]: 44.4%
Activity [11]: 20%
Activity [12]: 52.6%
Activity [13]: 31%
Activity [14]: 11%
Activity [15]: 2.9%
Activity [16]: 65.2%
Activity [17]: 19.3%
Activity [18]: 10.4%
Activity [19]: 64.5%
Activity [20]: 17.3%
Activity [21]: 31.5%
Activity [22]: 48.1%
Activity [23]: 13.9%

Structure (SMILES): Oc1ccc(Br)c2ccc(Sc3ccccn3)nc12
GI50 [1]: 10.2 µM

pIC50 [5]: < 5.00
Structure (SMILES): c1ccc(Nc2ccc3ccccc3n2)nc1
GI50 [1]: > 30 µM

Structure (SMILES): Oc1ccc(Cl)c2ccc(Oc3ccccn3)nc12
GI50 [1]: > 30 µM

Structure (SMILES): Oc1ccc(Cl)c2ccc(Nc3cc(Cl)ccn3)nc12
GI50 [1]: 25.5 µM

Structure (SMILES): Clc1ccnc(Nc2ccc3ccccc3n2)c1
GI50 [1]: > 30 µM

Structure (SMILES): COc1ccc(Cl)c2ccc(Nc3cc(Cl)ccn3)nc12
GI50 [1]: > 30 µM

Structure (SMILES): Oc1cccc2ccc(Oc3ccccn3)nc12
GI50 [1]: > 30 µM

pIC50 [5]: < 5.00
Structure (SMILES): Oc1cccc2ccc(Sc3ccccn3)nc12
GI50 [1]: 20.9 µM

Structure (SMILES): Oc1ccc(Cl)c2ccc(Sc3ccccn3)nc12
GI50 [1]: 10.2 µM

Structure (SMILES): Cc1ccnc(Nc2ccc3ccccc3n2)c1
GI50 [1]: 26.7 µM

Structure (SMILES): COc1cccc2ccc(Nc3cc(Cl)ccn3)nc12
GI50 [1]: 11.8 µM

Structure (SMILES): COc1ccc(Cl)c2ccc(Nc3cc(C)ccn3)nc12
GI50 [1]: > 30 µM

Structure (SMILES): Oc1cccc2ccc(Nc3ccccn3)nc12
GI50 [1]: 2.6 µM
